# Laboratory results taken from ChEMBL document CHEMBL4382285, “Discovery of Novel Retigabine Derivatives as Potent KCNQ4 and KCNQ5 Channel Agonists with Improved Specificity” (ACS Med Chem Lett, 2019).
# Active and inactive are the calls of the source. The calls are words filed in the database; no cut-off is given here.
# Key:
# Type in all cases: cell-based
# [1] = target: Potassium voltage-gated channel subfamily KQT member 5 (Homo sapiens, UniProt Q9NR82); assay: Activity at human KCNQ5 expressed in CHOK1 cells assessed as ratio of amplitude of outward current in presence of test compound to amplitude of outward current in absence of test compound at 10 uM at -10 mV by whole cell patch clamp assay
# Chain of Potassium voltage-gated channel subfamily KQT member 5 (Q9NR82 whole entry): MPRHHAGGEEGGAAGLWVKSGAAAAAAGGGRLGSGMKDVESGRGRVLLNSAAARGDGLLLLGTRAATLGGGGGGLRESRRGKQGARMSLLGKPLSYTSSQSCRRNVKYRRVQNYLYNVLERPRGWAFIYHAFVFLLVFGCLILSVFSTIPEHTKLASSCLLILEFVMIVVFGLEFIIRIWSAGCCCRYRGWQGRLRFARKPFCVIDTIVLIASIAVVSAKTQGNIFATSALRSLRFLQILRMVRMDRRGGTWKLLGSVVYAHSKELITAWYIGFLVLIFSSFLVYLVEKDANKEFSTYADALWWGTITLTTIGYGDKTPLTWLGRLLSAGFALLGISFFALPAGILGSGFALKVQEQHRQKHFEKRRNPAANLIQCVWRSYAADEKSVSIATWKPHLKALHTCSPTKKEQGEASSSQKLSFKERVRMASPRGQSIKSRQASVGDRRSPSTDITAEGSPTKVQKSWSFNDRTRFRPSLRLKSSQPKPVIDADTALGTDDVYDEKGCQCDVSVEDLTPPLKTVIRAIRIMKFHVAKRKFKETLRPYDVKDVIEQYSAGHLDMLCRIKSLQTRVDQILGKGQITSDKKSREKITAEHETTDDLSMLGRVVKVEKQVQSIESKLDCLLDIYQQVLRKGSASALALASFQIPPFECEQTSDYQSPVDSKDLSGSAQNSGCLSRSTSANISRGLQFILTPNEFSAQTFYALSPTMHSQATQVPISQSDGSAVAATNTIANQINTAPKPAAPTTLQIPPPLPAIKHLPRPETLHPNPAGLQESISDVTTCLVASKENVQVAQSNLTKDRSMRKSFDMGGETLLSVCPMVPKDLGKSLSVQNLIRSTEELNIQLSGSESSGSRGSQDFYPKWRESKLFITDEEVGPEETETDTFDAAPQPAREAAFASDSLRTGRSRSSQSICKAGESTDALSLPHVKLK
# In short: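 CHO-K1 cells expressing the channel, whole-cell voltage clamp, compound at 10 μM. Read-out is the outward current ratio I/I0 with and without compound, taken at −10 mV. I/I0 > 1 counts as activation and < 1 as inhibition. More than four cells per compound.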
# [2] = target: Potassium voltage-gated channel subfamily KQT member 2 (Rattus norvegicus) (UniProt O88943); assay: Activity at rat homomeric KCNQ2 expressed in CHOK1 cells assessed as effect on current amplitude up to 30 uM at -10 mV by whole cell patch clamp assay
# Chain of Potassium voltage-gated channel subfamily KQT member 2 (Rattus norvegicus) (O88943 whole entry): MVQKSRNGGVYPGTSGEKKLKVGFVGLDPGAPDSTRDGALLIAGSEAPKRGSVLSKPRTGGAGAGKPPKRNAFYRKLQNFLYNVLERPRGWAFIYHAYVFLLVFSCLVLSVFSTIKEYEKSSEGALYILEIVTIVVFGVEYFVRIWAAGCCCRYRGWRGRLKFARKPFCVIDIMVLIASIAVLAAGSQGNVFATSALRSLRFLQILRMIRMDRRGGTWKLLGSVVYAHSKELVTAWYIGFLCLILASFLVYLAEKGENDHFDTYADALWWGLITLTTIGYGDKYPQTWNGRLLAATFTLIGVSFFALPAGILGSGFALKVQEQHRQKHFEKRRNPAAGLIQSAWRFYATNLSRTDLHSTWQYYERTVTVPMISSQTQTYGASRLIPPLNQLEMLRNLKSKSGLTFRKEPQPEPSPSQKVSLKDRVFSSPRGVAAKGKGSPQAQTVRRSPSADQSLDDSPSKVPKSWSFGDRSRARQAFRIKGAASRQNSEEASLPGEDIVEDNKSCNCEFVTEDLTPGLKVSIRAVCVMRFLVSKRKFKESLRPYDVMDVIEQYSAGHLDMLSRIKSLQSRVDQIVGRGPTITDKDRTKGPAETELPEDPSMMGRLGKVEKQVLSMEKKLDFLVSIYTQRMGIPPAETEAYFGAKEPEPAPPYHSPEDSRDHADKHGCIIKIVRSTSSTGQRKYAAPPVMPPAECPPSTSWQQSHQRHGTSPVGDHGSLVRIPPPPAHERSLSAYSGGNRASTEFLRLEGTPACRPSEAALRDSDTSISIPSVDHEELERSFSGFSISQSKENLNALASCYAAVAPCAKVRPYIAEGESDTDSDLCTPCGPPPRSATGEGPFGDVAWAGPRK
# In short: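 CHO-K1 cells expressing homomeric KCNQ2, recorded by whole-cell voltage clamp. Holding potential −80 mV with step depolarizations; current amplitude at −10 mV compared before and after compound across 1–30 μM, reported as percent change in current.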
# [3] = target: T1, Potassium voltage-gated channel subfamily KQT member 3 (Rattus norvegicus) (UniProt O88944); assay: Activity at rat KCNQ3 expressed in CHOK1 cells assessed as ratio of amplitude of outward current in presence of test compound to amplitude of outward current in absence of test compound at 10 uM at +60 mV by whole cell patch clamp assay
# T1 sequence (whole entry): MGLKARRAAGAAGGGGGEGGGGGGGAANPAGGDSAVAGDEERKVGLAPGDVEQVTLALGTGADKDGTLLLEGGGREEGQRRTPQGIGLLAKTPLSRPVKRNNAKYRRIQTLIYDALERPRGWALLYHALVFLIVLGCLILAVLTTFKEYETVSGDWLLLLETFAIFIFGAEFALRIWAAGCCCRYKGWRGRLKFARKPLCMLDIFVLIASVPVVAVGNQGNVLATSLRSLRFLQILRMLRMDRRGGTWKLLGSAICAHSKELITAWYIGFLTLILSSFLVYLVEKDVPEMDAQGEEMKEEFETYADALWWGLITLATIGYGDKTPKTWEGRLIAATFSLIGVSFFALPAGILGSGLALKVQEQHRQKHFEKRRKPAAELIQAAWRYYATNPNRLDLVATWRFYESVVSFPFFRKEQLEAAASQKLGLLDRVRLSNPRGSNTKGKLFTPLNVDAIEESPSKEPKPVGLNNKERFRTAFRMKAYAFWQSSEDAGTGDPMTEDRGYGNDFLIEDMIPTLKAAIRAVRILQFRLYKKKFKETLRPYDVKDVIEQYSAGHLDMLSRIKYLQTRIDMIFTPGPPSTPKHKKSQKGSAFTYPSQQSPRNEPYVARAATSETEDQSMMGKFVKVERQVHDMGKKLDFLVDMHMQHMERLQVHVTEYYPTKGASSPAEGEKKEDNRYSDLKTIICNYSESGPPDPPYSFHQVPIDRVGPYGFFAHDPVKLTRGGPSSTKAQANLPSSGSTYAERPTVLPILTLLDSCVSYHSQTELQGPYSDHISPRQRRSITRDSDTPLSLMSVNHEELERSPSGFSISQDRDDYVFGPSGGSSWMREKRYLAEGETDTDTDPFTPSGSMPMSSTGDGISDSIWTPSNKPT
# In short: (§1)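 CHO-K1 cells individually transfected with a single KCNQ subtype; whole-cell voltage clamp. Held at −80 mV, stepped from −90 to +60 mV in 10 mV increments (1500 ms), then to −120 mV for 500 ms. Outward current at −10 or +60 mV measured before (I0) and after (I) 10 μM compound; I/I0 >1 counts as activation. More than four cells per compound.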
# [4] = target: Potassium voltage-gated channel subfamily KQT member 2 (Rattus norvegicus) (UniProt O88943); assay: Effect on voltage-dependent activation of rat KCNQ2 expressed in CHOK1 cells assessed as negative shift in current activation curve at 10 uM by whole cell patch clamp assay
# [5] = target: Potassium voltage-gated channel subfamily KQT member 2 (Rattus norvegicus) (UniProt O88943); assay: Activity at rat KCNQ2 expressed in CHOK1 cells assessed as ratio of amplitude of outward current in presence of test compound to amplitude of outward current in absence of test compound at 10 uM at +60 mV by whole cell patch clamp assay; in short: as §1
# [6] = target: T2, Potassium voltage-gated channel subfamily KQT member 1 (Homo sapiens, UniProt P51787); assay: Activity at human KCNQ1 expressed in CHOK1 cells assessed as ratio of amplitude of outward current in presence of test compound to amplitude of outward current in absence of test compound at 10 uM at +60 mV by whole cell patch clamp assay; in short: as §1
# T2 sequence (P51787 whole entry): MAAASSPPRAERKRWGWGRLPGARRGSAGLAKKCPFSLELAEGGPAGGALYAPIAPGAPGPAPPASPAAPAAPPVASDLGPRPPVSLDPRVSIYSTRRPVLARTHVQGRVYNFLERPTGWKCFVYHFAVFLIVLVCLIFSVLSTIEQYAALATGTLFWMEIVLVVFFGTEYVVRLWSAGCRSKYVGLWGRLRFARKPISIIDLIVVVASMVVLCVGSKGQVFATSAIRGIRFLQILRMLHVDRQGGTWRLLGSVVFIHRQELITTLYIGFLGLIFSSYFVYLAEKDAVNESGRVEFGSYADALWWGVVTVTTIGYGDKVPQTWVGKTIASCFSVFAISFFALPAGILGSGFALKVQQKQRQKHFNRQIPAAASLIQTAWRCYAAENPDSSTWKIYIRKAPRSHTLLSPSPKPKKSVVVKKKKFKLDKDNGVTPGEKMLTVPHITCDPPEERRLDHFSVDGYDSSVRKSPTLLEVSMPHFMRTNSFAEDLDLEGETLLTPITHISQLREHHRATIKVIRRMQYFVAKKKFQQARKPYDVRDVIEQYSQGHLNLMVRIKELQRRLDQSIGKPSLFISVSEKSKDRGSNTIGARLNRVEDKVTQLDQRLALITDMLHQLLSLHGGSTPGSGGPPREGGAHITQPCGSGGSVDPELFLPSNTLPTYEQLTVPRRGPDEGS
compound,measurement,setting,value
C#CCN(Cc1ccc(F)cc1)c1ccc(NC(=O)OCC)c(NC(=O)OCC)c1,Ratio,[1],3.2
same,Activity,[2],inactive
same,Ratio,[3],1.7
same,Activity,[4],inactive
same,Ratio,[5],0.8
same,Ratio,[6],1
